From ChEMBL document CHEMBL2396586, “Discovery of non-LBD inhibitor for androgen receptor by structure-guide design” (Bioorg Med Chem Lett, 2013)

Key:
Androgen receptor = biological target: T1, Androgen receptor (Homo sapiens, UniProt P10275); assay: Inhibition of androgen receptor in human LNCAP cells after 1 day by luciferase reporter gene assay; assay type: cell-based
T1 sequence (P10275 whole entry): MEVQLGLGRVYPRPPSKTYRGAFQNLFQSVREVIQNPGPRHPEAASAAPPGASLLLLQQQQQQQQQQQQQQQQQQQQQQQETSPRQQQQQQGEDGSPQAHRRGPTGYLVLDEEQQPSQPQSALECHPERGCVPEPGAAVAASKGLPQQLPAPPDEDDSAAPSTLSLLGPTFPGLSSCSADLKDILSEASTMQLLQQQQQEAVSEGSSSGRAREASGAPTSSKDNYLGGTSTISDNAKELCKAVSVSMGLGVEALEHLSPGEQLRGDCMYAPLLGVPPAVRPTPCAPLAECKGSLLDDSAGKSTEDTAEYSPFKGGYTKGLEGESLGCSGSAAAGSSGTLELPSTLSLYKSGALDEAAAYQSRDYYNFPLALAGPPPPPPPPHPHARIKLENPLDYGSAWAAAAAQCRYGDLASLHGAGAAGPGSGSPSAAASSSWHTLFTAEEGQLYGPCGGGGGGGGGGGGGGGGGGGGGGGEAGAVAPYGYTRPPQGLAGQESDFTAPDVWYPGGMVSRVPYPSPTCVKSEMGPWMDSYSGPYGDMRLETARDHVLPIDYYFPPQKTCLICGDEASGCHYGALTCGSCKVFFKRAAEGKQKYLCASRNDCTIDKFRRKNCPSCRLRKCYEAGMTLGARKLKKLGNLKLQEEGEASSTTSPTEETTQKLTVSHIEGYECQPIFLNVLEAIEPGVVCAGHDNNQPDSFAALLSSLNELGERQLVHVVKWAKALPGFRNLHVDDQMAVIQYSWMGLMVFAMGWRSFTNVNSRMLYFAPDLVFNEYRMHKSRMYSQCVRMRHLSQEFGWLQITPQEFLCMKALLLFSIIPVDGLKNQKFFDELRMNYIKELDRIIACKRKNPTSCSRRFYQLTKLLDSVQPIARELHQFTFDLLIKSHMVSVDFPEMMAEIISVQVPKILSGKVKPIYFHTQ

LNCaP = assay: Cytotoxicity against human LNCAP cells assessed as cell viability after 2 days by cell counting method; assay type: functional, cell-based; details: 48 h
Method in brief: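 LNCap cells were grown in RPMI1640 with 10% FBS and penicillin/streptomycin at 37 °C in 5% CO2. They were seeded at 4 × 10³ cells/well, left 24 h, then exposed to compounds for 2 days. Viability was read by CCK-8 absorbance, in triplicate.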

[1] = Oral bioavailability in Sprague-Dawley rat at 2.5 mg/kg; assay type: ADME, organism-based; details: in vivo
Method in brief: (§1)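 Male Sprague-Dawley rats, n = 3 per route, were given 2.5 mg/kg by either intravenous or oral dosing. Plasma concentration–time profiles were followed, and PK parameters were derived from them, with AUC taken over 0–72 h and also to infinity.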

[2] = Mean residence time in Sprague-Dawley rat at 2.5 mg/kg, po; assay type: ADME, organism-based; design: dose 2.5 mg/kg, route oral; details: in vivo; method in brief: as §1
[3] = Mean residence time in Sprague-Dawley rat at 2.5 mg/kg, iv; assay type: ADME, organism-based; design: dose 2.5 mg/kg, route intravenous; details: in vivo; method in brief: as §1
[4] = Volume of distribution at steady state in Sprague-Dawley rat at 2.5 mg/kg, iv; assay type: ADME, organism-based; design: dose 2.5 mg/kg, route intravenous; details: in vivo, read-out: Vdss; method in brief: as §1
[5] = Blood clearance in Sprague-Dawley rat at 2.5 mg/kg, iv; assay type: ADME, organism-based; design: dose 2.5 mg/kg, route intravenous; method in brief: as §1
[6] = AUC (0 to infinity) in Sprague-Dawley rat at 2.5 mg/kg, po; assay type: ADME, organism-based; design: time infinity, dose 2.5 mg/kg, route oral; details: plasma; method in brief: as §1
[7] = AUC (0 to infinity) in Sprague-Dawley rat at 2.5 mg/kg, iv; assay type: ADME, organism-based; design: time infinity, dose 2.5 mg/kg, route intravenous; details: plasma; method in brief: as §1
[8] = AUC (0 to 72 hrs) in Sprague-Dawley rat at 2.5 mg/kg, po; assay type: ADME, organism-based; design: time < 72 hr, dose 2.5 mg/kg, route oral; details: plasma; method in brief: as §1
[9] = AUC (0 to 72 hrs) in Sprague-Dawley rat at 2.5 mg/kg, iv; assay type: ADME, organism-based; design: time < 72 hr, dose 2.5 mg/kg, route intravenous; details: plasma; method in brief: as §1
[10] = Elimination half life in Sprague-Dawley rat at 2.5 mg/kg, po; assay type: ADME, organism-based; design: dose 2.5 mg/kg, route oral; details: in vivo, read-out: beta t1/2 (converted); method in brief: as §1
[11] = Elimination half life in Sprague-Dawley rat at 2.5 mg/kg, iv; assay type: ADME, organism-based; design: dose 2.5 mg/kg, route intravenous; details: in vivo, read-out: beta t1/2 (converted); method in brief: as §1
[12] = Cmax in Sprague-Dawley rat at 2.5 mg/kg, po; assay type: ADME, organism-based; design: dose 2.5 mg/kg, route oral; details: in vivo; method in brief: as §1
[13] = Tmax in Sprague-Dawley rat at 2.5 mg/kg, po; assay type: ADME, organism-based; design: dose 2.5 mg/kg, route oral; details: in vivo; method in brief: as §1
CYP2D6 = CYP2D6 (Homo sapiens, UniProt P10635); assay: Inhibition of CYP2D6 (unknown origin) at 10 uM relative to control; assay type: ADME
Sequence of CYP2D6 (P10635 whole entry): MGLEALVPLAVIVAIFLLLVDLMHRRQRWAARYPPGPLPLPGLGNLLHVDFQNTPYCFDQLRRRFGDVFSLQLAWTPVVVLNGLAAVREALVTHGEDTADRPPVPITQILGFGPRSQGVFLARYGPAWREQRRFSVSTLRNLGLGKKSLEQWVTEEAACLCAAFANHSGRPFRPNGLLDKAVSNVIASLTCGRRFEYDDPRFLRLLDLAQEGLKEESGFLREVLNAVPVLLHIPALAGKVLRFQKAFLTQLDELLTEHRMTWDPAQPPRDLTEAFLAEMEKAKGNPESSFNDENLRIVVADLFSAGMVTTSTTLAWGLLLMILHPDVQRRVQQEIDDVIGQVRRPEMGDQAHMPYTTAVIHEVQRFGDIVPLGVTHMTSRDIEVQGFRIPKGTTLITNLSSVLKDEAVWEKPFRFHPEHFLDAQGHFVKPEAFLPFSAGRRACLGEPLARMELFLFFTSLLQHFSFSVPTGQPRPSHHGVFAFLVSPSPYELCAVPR

CYP3A4 = CYP3A4 (Homo sapiens, UniProt P08684); assay: Inhibition of human recombinant CYP3A4 using dibenzylfluorescein as substrate at 10 uM preincubated for 20 mins prior to enzyme/substrate addition measured after 20 mins by fluorometric assay relative to control; assay type: ADME; details: recombinant CYP3A4, probe dibenzylfluorescein
Sequence of CYP3A4 (P08684 whole entry): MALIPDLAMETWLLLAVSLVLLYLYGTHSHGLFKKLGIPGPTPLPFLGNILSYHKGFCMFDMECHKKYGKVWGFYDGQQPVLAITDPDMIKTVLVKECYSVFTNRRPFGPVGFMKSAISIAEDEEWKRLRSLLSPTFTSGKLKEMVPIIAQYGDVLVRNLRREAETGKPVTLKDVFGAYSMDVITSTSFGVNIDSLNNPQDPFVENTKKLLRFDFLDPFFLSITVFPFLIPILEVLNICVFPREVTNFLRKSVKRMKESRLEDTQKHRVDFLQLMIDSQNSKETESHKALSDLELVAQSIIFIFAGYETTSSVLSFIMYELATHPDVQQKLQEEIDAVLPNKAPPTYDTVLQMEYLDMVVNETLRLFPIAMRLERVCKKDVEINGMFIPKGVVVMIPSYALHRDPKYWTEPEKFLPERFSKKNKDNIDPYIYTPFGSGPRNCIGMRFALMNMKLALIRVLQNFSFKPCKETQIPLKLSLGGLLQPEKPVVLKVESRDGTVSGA
Method in brief: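 Vivid fluorometric kit. Compounds were in acetonitrile, with an acetonitrile vehicle control. NADP-regenerating system (1.0 mM NADP+, 3.3 mM glucose-6-phosphate, 3.3 mM MgCl2, 0.4 U/mL G6PDH in 10 mM KPO4, pH 8.0) was preincubated with compound at 37 °C for 20 min. Then 0.5 pmol recombinant human CYP3A4 plus dibenzylfluorescein was added, 20 min, and the reaction was stopped. Background had enzyme/substrate added after the stop. Fluorescein read at ex 485/em 530 nm.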

[14] = Permeability of the compound at pH 7.4 at 500 uM after 16 hrs by PAMPA; assay type: ADME; details: pH 7.4, 16 h
Method in brief: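 PAMPA: the donor solution was diluted from a 1 mM DMSO stock into system buffer at pH 7.4. Lipid solution was applied to each filter membrane, and the receiver side held acceptor sink buffer. The plates were incubated 16 h at room temperature. Donor and receiver sides were analysed by UV spectrometry, and donor initial concentration was also measured.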

[15] = Octanol-water partition coefficient, log P of the compound by pH-metric method; assay type: physicochemical
[16] = Metabolic stability in rat liver microsomes assessed as compound remaining at […] after 1 hr; assay type: ADME, Microsome; details: read-out: Stability

## CCS(=O)(=O)Nc1cccc(-c2cc(=O)n(-c3ccc4ccccc4c3)nc2C)c1
Androgen receptor
  IC50: 9.76 µM
LNCaP
  IC50: 18.3 µM

## CC(O)(CS(=O)(=O)c1ccc(F)cc1)C(=O)Nc1ccc(C#N)c(C(F)(F)F)c1 (centres undefined) [BICALUTAMIDE]
LNCaP
  IC50: 23.8 µM

## CCS(=O)(=O)Nc1cccc(-c2cc(=O)n(-c3cc(Cl)cc(Cl)c3)nc2C)c1
Androgen receptor
  IC50: 13.2 µM
LNCaP
  IC50: 22.9 µM

## CCS(=O)(=O)Nc1cccc(-c2cc(=O)n(-c3ccc(F)c(Cl)c3)nc2C)c1
Androgen receptor
  IC50: 5.07 µM
LNCaP
  IC50: 26.7 µM

## CCS(=O)(=O)Nc1cccc(-c2cc(=O)n(-c3ccc(Cl)c(Cl)c3)nc2C)c1
[1]
  bioavailability: 102%
[2]
  MRT: 34.9 h
[3]
  MRT: 26.9 h
[4]
  Vd: 2.25 L/kg
[5]
  clearance: 1.41 mL/min/kg
[6]
  AUC(0-inf): 30500 ng·h/mL
[7]
  AUC(0-inf): 29800 ng·h/mL
[8]
  AUC(0-t) at 72 h: 26800 ng·h/mL
[9]
  AUC(0-t) at 72 h: 27500 ng·h/mL
[10]
  half-life: 21.6 h
[11]
  half-life: 19.2 h
[12]
  Cmax: 767 ng/mL
[13]
  Tmax: 10.3 h
CYP2D6
  inhibition at 10 µM: 0%
CYP3A4
  inhibition at 20 min, 10 µM: 6.7%
[14]
  permeability: permeable
[15]
  logP: 3.82
Androgen receptor
  IC50: 2.65 µM
LNCaP
  IC50: 11.6 µM
[16]
  remaining at 1 h: > 99%

## CCS(=O)(=O)Nc1cccc(-c2cc(=O)n(-c3ccc(C#N)cc3)nc2C)c1
Androgen receptor
  IC50: 6.26 µM
LNCaP
  IC50: 39 µM
